Reference: ChEMBL document CHEMBL1156002, “Synthesis, Raman, FT-IR, NMR spectroscopic characterization, antimicrobial activity, cytotoxicity and DNA binding of new mixed aza-oxo-thia macrocyclic compounds” (2009)

Columns and labels:
Type in all cases: functional
Klebsiella pneumoniae [1] = test: Antibacterial activity against Klebsiella pneumoniae UC57 at 30 ug after 24 hrs by agar disk diffusion assay; settings: UC57, 24 h, read-out: IZ
Method in brief: (§1)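 Disk diffusion with sterile 6 mm discs loaded with DMSO solutions of the test agents and placed on inoculated agar. Bacteria were pre-grown in Nutrient Broth at 30 °C for 24 h, and plates were incubated at 35 °C for 24 h. Each plate carried a reference antibiotic disc matched to the organism, and a DMSO-only solvent control was run.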

Listeria monocytogenes [2] = test: Antibacterial activity against Listeria monocytogenes ATCC 15313 at 30 ug after 24 hrs by agar disk diffusion assay; settings: ATCC 15313, 24 h, read-out: IZ; method in brief: as §1
Pseudomonas aeruginosa [3] = test: Antibacterial activity against Pseudomonas aeruginosa ATCC 27853 at 30 ug after 24 hrs by agar disk diffusion assay; settings: ATCC 27853, 24 h, read-out: IZ; method in brief: as §1
Bacillus cereus [4] = test: Antibacterial activity against Bacillus cereus ATCC 7064 at 30 ug after 24 hrs by agar disk diffusion assay; settings: ATCC 7064, 24 h, read-out: IZ; method in brief: as §1
Micrococcus luteus [5] = test: Antibacterial activity against Micrococcus luteus La 2971 at 30 ug after 24 hrs by agar disk diffusion assay; settings: La 2971, 24 h, read-out: IZ; method in brief: as §1
[6] = tested on: Mycolicibacterium smegmatis; test: Antibacterial activity against Mycobacterium smegmatis CCM 2067 at 30 ug after 24 hrs by agar disk diffusion assay; settings: CCM 2067, 24 h, read-out: IZ; method in brief: as §1
Proteus vulgaris [7] = test: Antibacterial activity against Proteus vulgaris ATCC 8427 at 30 ug after 24 hrs by agar disk diffusion assay; settings: ATCC 8427, 24 h, read-out: IZ; method in brief: as §1
Escherichia coli [8] = test: Antibacterial activity against Escherichia coli ATCC 11230 at 30 ug after 24 hrs by agar disk diffusion assay; settings: ATCC 11230, 24 h, read-out: IZ
Method in brief: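 Bacteria pre-grown in Nutrient Broth at 30 °C for 24 h. Sterile 6 mm discs loaded with compound solutions freshly made in DMSO were placed on inoculated agar and incubated at 35 °C for 24 h. The medium was supplemented with DMSO as a solvent control, and an appropriate reference antibiotic disc was added to each plate.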

Staphylococcus aureus [9] = test: Antibacterial activity against Staphylococcus aureus ATCC 6538 at 30 ug after 24 hrs by agar disk diffusion assay; settings: ATCC 6538, 24 h, read-out: IZ
Method in brief: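 Sterile 6 mm paper discs were loaded with ligand solution freshly prepared in DMSO and placed on inoculated agar. The inoculum came from broth cultures: bacteria in Nutrient Broth at 30 °C for 24 h, yeasts in Malt Extract Broth for 48 h. Plates were incubated at 35 °C for 24 h (bacteria) or 25 °C for 72 h (yeasts). A DMSO solvent control and a reference antibiotic disc were included on each plate.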

[10] = tested on: Mycolicibacterium smegmatis; test: Antibacterial activity against Mycobacterium smegmatis CCM 2067 after 24 hrs by broth micro dilution method
Listeria monocytogenes [11] = test: Antibacterial activity against Listeria monocytogenes ATCC 15313 after 24 hrs by broth micro dilution method
Staphylococcus aureus [12] = test: Antibacterial activity against Staphylococcus aureus ATCC 6538 after 24 hrs by broth micro dilution method
Pseudomonas aeruginosa [13] = test: Antibacterial activity against Pseudomonas aeruginosa ATCC 27853 after 24 hrs by broth micro dilution method
Micrococcus luteus [14] = test: Antibacterial activity against Micrococcus luteus La 2971 after 24 hrs by broth micro dilution method
Bacillus cereus [15] = test: Antibacterial activity against Bacillus cereus ATCC 7064 after 24 hrs by broth micro dilution method
Klebsiella pneumoniae [16] = test: Antibacterial activity against Klebsiella pneumoniae UC57 after 24 hrs by broth micro dilution method
Escherichia coli [17] = test: Antibacterial activity against Escherichia coli ATCC 11230 after 24 hrs by broth micro dilution method
Proteus vulgaris [18] = test: Antibacterial activity against Proteus vulgaris ATCC 8427 after 24 hrs by broth micro dilution method
Escherichia coli [19] = test: Antibacterial activity against Escherichia coli ATCC 11230 at 10 IU after 24 hrs by agar disk diffusion assay; method in brief: as §1
Staphylococcus aureus [20] = test: Antibacterial activity against Staphylococcus aureus ATCC 6538 at 10 IU after 24 hrs by agar disk diffusion assay; method in brief: as §1
Listeria monocytogenes [21] = test: Antibacterial activity against Listeria monocytogenes ATCC 15313 at 10 IU after 24 hrs by agar disk diffusion assay; method in brief: as §1
Bacillus cereus [22] = test: Antibacterial activity against Bacillus cereus ATCC 7064 at 10 IU after 24 hrs by agar disk diffusion assay; method in brief: as §1
[23] = tested on: Mycolicibacterium smegmatis; test: Antibacterial activity against Mycobacterium smegmatis CCM 2067 at 10 IU after 24 hrs by agar disk diffusion assay; method in brief: as §1
Pseudomonas aeruginosa [24] = test: Antibacterial activity against Pseudomonas aeruginosa ATCC 27853 at 10 IU after 24 hrs by agar disk diffusion assay; method in brief: as §1
Klebsiella pneumoniae [25] = test: Antibacterial activity against Klebsiella pneumoniae UC57 at 10 IU after 24 hrs by agar disk diffusion assay; method in brief: as §1
Proteus vulgaris [26] = test: Antibacterial activity against Proteus vulgaris ATCC 8427 at 10 IU after 24 hrs by agar disk diffusion assay; method in brief: as §1
Micrococcus luteus [27] = test: Antibacterial activity against Micrococcus luteus La 2971 at 10 IU after 24 hrs by agar disk diffusion assay; method in brief: as §1

Compound	zone of inhibition at 30 µg/disc (Klebsiella pneumoniae [1])	zone of inhibition at 30 µg/disc (Listeria monocytogenes [2])	zone of inhibition at 30 µg/disc (Pseudomonas aeruginosa [3])	zone of inhibition at 30 µg/disc (Bacillus cereus [4])	zone of inhibition at 30 µg/disc (Micrococcus luteus [5])	zone of inhibition at 30 µg/disc [6]	zone of inhibition at 30 µg/disc (Proteus vulgaris [7])	zone of inhibition at 30 µg/disc (Escherichia coli [8])	zone of inhibition at 30 µg/disc (Staphylococcus aureus [9])	further results
CN(C)[C@@H]1C(O)=C(C(N)=O)C(=O)[C@@]2(O)C(O)=C3C(=O)c4c(O)cccc4[C@@](C)(O)[C@H]3C[C@@H]12 [TETRACYCLINE]	30 mm	28 mm	22 mm	34 mm	26 mm	24 mm	25 mm	28 mm	26 mm	
GENTAMICIN										MIC [10]: 12.5 µg/mL; MIC (Listeria monocytogenes [11]): 12.5 µg/mL; MIC (Staphylococcus aureus [12]): 25 µg/mL; MIC (Pseudomonas aeruginosa [13]): 6.25 µg/mL; MIC (Micrococcus luteus [14]): 25 µg/mL; MIC (Bacillus cereus [15]): 6.25 µg/mL; MIC (Klebsiella pneumoniae [16]): 6.25 µg/mL; MIC (Escherichia coli [17]): 6.25 µg/mL; MIC (Proteus vulgaris [18]): 6.25 µg/mL
CO/N=C(\C(=O)N[C@@H]1C(=O)N2C(C(=O)O)=C(COC(C)=O)CS[C@H]12)c1csc(N)n1 [CEFOTAXIME]	13 mm	16 mm	32 mm	54 mm	18 mm	11 mm	14 mm	10 mm	12 mm	
CC1(C)S[C@@H]2[C@H](NC(=O)Cc3ccccc3)C(=O)N2[C@H]1C(=O)O [PENICILLIN G]										inhibition zone (IZ) (Escherichia coli [19]): 18 mm; inhibition zone (IZ) (Staphylococcus aureus [20]): 13 mm; inhibition zone (IZ) (Listeria monocytogenes [21]): 10 mm; inhibition zone (IZ) (Bacillus cereus [22]): 8 mm; inhibition zone (IZ) [23]: 15 mm; inhibition zone (IZ) (Pseudomonas aeruginosa [24]): 36 mm; inhibition zone (IZ) (Klebsiella pneumoniae [25]): 18 mm; inhibition zone (IZ) (Proteus vulgaris [26]): 14 mm; inhibition zone (IZ) (Micrococcus luteus [27]): 10 mm
CN[C@H](CC(C)C)C(=O)N[C@H]1C(=O)N[C@@H](CC(N)=O)C(=O)N[C@H]2C(=O)N[C@H]3C(=O)N[C@H](C(=O)N[C@H](C(=O)O)c4cc(O)cc(O)c4-c4cc3ccc4O)[C@H](O)c3ccc(c(Cl)c3)Oc3cc2cc(c3O[C@@H]2O[C@H](CO)[C@@H](O)[C@H](O)[C@H]2O[C@H]2C[C@](C)(N)[C@H](O)[C@H](C)O2)Oc2ccc(cc2Cl)[C@H]1O [VANCOMYCIN]	22 mm	26 mm	34 mm	10 mm	20 mm	20 mm	18 mm	22 mm	13 mm	
